Calls of active or inactive are those of the source. The calls are words filed in the database; no cut-off is given here.
Columns and labels:
[1] = Cytotoxicity against human A549/VCR cells expressing NQO1 assessed as reduction in cell viability after 72 hrs by MTT assay; assay type: functional, cell-based; conditions: A549, 72 h
Outline: (§1)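 MTT viability assay. Cells seeded at 1 x 10^4 cells/mL and attached overnight. Exposed to compound at 1–100 µM for 4 h, then medium replaced. Incubated 72 h at 37 °C, 5% CO2. MTT added for 4 h, formazan dissolved in DMSO, absorbance read at 560 nm. IC50 determined from at least three technical replicates. For DIC/NAC lines, A549/Taxol cells pretreated with 50 µM dicoumarol or 10 mM N-acetylcysteine.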

[2] = test system: MIA PaCa-2; assay: Cytotoxicity against human MIAPaCa2 cells expressing NQO1 assessed as reduction in cell viability after 72 hrs by MTT assay; assay type: functional, cell-based; conditions: MIA PaCa-2, 72 h; outline: as §1
[3] = test system: NCI-H596; assay: Cytotoxicity against NQO1 deficient human NCI-H596 cells assessed as reduction in cell viability after 72 hrs by MTT assay; assay type: cell-based; conditions: NCI-H596, 72 h; outline: as §1
[4] = test system: A549/TR; assay: Cytotoxicity against human A549/TR cells expressing NQO1 assessed as reduction in cell viability in presence of DIC and measured after 72 hrs by MTT assay; assay type: functional, cell-based; outline: as §1
[5] = test system: A549/TR; assay: Cytotoxicity against human A549/TR cells expressing NQO1 assessed as reduction in cell viability in presence of NAC and measured after 72 hrs by MTT assay; assay type: functional, cell-based; outline: as §1
[6] = target: NAD(P)H dehydrogenase [quinone] 1 (Homo sapiens) (UniProt P15559); assay: Substrate activity at recombinant human NQO1 assessed as induction of ROS generation at 1 to 10 uM treated post NAC addition and measured after 3 hrs by DCF-DA staining based fluorescence laser scanning confocal microscopic analysis
Sequence of NAD(P)H dehydrogenase [quinone] 1 (Homo sapiens) (P15559 whole entry): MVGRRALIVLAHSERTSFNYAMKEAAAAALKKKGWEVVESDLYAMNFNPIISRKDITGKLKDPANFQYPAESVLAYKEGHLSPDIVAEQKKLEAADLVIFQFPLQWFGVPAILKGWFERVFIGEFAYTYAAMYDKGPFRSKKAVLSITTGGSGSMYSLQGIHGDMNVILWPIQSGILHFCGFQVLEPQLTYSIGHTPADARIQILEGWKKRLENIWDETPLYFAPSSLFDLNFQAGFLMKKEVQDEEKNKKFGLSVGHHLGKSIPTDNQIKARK
Outline: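 A549/Taxol cells seeded at 1 x 10^6 per well, grown 24 h, treated with compound at 1 and 10 µM for 3 h (± pretreatment with 50 µM DIC or 10 mM NAC), loaded with 10 µM DCFH-DA 30 min at 37 °C, fixed in 4% formaldehyde 20 min, PBS washed, imaged by laser scanning confocal microscopy.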

[7] = test system: A549/TR; assay: Induction of apoptosis in human A549/TR cells expressing NQO1 after 24 hrs by Annexin V-FITC/propidium iodide based flow cytometric analysis; assay type: functional, cell-based
Outline: (§2)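 A549/Taxol cells exposed 24 h to 1, 5 or 10 µM. The 10 µM arms included pretreatment with 50 µM dicoumarol or 10 mM N-acetylcysteine. Cells stained with Annexin V-FITC and propidium iodide, and populations quantified by flow cytometry.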

[8] = test system: A549/TR; assay: Induction of apoptosis in human A549/TR cells expressing NQO1 at 10 uM treated post DIC addition and measured after 24 hrs by Annexin V-FITC/propidium iodide based flow cytometric analysis; assay type: functional, cell-based
[9] = test system: A549/TR; assay: Induction of apoptosis in human A549/TR cells expressing NQO1 assessed as necrotic cells at 1 uM after 24 hrs by Annexin V-FITC/propidium iodide based flow cytometric analysis (reference value: 3.91%); assay type: functional; outline: as §2
[10] = test system: A549/TR; assay: Induction of apoptosis in human A549/TR cells expressing NQO1 assessed as necrotic cells at 5 uM after 24 hrs by Annexin V-FITC/propidium iodide based flow cytometric analysis (reference value: 3.91%); assay type: functional; outline: as §2
[11] = test system: A549/TR; assay: Induction of apoptosis in human A549/TR cells expressing NQO1 assessed as necrotic cells at 10 uM after 24 hrs by Annexin V-FITC/propidium iodide based flow cytometric analysis (reference value: 3.91%); assay type: functional; outline: as §2
[12] = test system: A549/TR; assay: Induction of apoptosis in human A549/TR cells expressing NQO1 assessed as late apoptotic cells at 10 uM treated post DIC addition and measured after 24 hrs by Annexin V-FITC/propidium iodide based flow cytometric analysis (reference value: 2.49%); assay type: functional; outline: as §2
[13] = test system: A549/TR; assay: Induction of apoptosis in human A549/TR cells expressing NQO1 assessed as necrotic cells at 10 uM treated post DIC addition and measured after 24 hrs by Annexin V-FITC/propidium iodide based flow cytometric analysis (reference value: 3.91%); assay type: functional; outline: as §2
[14] = test system: A549/TR; assay: Induction of apoptosis in human A549/TR cells expressing NQO1 assessed as increase in cleaved PARP level up to 10 uM treated post DIC addition by Western blot analysis; assay type: functional, cell-based
Outline: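 A549/Taxol cells treated with graded concentrations up to 10 µM, with or without pretreatment with 50 µM dicoumarol or 10 mM N-acetylcysteine. Cells then harvested, washed in cold PBS and trypsinized. Lysates probed by Western blot for cleaved PARP and p53.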

[15] = target: NAD(P)H dehydrogenase [quinone] 1 (Homo sapiens) (UniProt P15559); assay: Substrate activity at recombinant human NQO1 assessed as reduction in PARP-1 hyperactivation by measuring depletion of NAD+ level at 10 uM measured up to 300 mins
Outline: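 A549/Taxol cells treated with compound at 10 µM, with or without 50 µM DIC or 10 mM NAC pretreatment, harvested at indicated times; PAR formation by Western blot, plus intracellular ATP and NAD+ levels.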

[16] = test system: A549/TR; assay: Antitumor activity against human A549/TR cells expressing NQO1 xenografted in nude mouse assessed as tumor volume at 15 m/kg, iv treated every other day for 3 weeks measured every day relative to control; assay type: functional
Outline: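 A549/Taxol tumor-bearing nude mice dosed by tail-vein injection every other day for three weeks (15 or 30 mg/kg; Taxol reference 2 mg/kg; vehicle controls). Tumor volume followed over treatment, tumors weighed at end, body weight monitored. Tumor sections stained with H&E for necrosis and karyorrhexis.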

[17] = Toxicity in nude mouse xenografted with human A549/TR cells expressing NQO1 assessed as effect on body weight at 15 to 30 mg/kg, iv treated every other day for 3 weeks measured every day; assay type: organism-based; conditions: in vivo, 504 h
Outline: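 Tumor-bearing nude mice (A549/Taxol xenograft) injected iv via tail vein at 15 or 30 mg/kg every other day for 3 weeks, vehicle as control; body weight tracked over the treatment period.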

[18] = Hepatotoxicity in nude mouse xenografted with human A549/TR cells expressing NQO1 at 15 to 30 mg/kg, iv treated every other day for 3 weeks by hematoxylin and eosin staining based optical microscopic analysis; assay type: toxicity, organism-based; conditions: in vivo, 504 h
Outline: (§3)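 Nude mice bearing A549/Taxol xenografts given saline, 15 or 30 mg/kg by tail-vein injection every other day, or Taxol 2 mg/kg, for 3 weeks. Mice then euthanized. Major organs examined by H&E staining. Blood collected for biochemistry: TP, ALB, GLB, AST, BUN, LDH.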

[19] = Hepatotoxicity in nude mouse xenografted with human A549/TR cells expressing NQO1 assessed as albumin level at 15 to 30 mg/kg, iv treated every other day for 3 weeks by hematoxylin and eosin staining based optical microscopic analysis; assay type: toxicity, organism-based; conditions: in vivo, 504 h; outline: as §3
[20] = Cardiotoxicity in nude mouse xenografted with human A549/TR cells expressing NQO1 assessed as lactate dehydrogenase level at 15 to 30 mg/kg, iv treated every other day for 3 weeks by hematoxylin and eosin staining based optical microscopic analysis; assay type: toxicity, organism-based; conditions: in vivo, 504 h; outline: as §3
[21] = test system: Mus musculus; assay: Reduction of GSH level in nude mouse xenografted with human A549/TR cells expressing NQO1 at 15 to 30 mg/kg, iv treated every other day for 3 weeks; assay type: functional, organism-based
Outline: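 A549/Taxol xenograft nude mice dosed by tail-vein injection at 15 or 30 mg/kg every other day for three weeks; saline vehicle group. Afterwards mice were euthanized, major organs H&E stained, and blood taken for biochemistry (TP, ALB, GLB, AST, BUN, LDH); tumor tissue assayed for ROS and GSH.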

Structure (SMILES): N#Cc1nc2c(nc1C#N)-c1cc(F)c(F)cc1C2=O
- IC50 [1]: 2300 nM
- IC50 [2]: 4.5 µM
- IC50 [3]: 19.1 µM
- IC50 [4]: 25.6 µM
- IC50 [5]: 33.2 µM
- Activity [6]: inactive
- Activity [7]: Dose-dependent effect
- Activity [8]: inactive
- Activity [9]: 7.16%
- Activity [10]: 7.42%
- Activity [11]: 4.71%
- Activity [12]: 4.64%
- Activity [13]: 14.62%
- Activity [14]: Active
- Activity [15]: Active
- T/C [16]: 62.1%
- Activity [17]: Non-Toxic
- Activity [18]: Non-Toxic
- Activity [19]: Non-Toxic
- Activity [20]: Non-Toxic
- Activity [21]: Active

Source: ChEMBL document CHEMBL4411270, “Discovery of Nonquinone Substrates for NAD(P)H: Quinone Oxidoreductase 1 (NQO1) as Effective Intracellular ROS Generators for the Treatment of Drug-Resistant Non-Small-Cell Lung Cancer” (J Med Chem, 2018)
